Measured values as given in ChEMBL document CHEMBL4428026, “Discovery of New Monocarbonyl Ligustrazine-Curcumin Hybrids for Intervention of Drug-Sensitive and Drug-Resistant Lung Cancer” (J Med Chem, 2016).
Calls of active or inactive are those of the source. The rule behind the calls is not given here.

How the values were obtained:
[1] = Toxicity in BALB/c nude mouse xenografted with human A549/CDDP cells assessed as body weight at 20 mg/kg, ip administered daily for 15 consecutive days measured on day 15 (reference value: 21 +/- 1.28 g); type: organism-based; settings: in vivo
[2] = Acute toxicity in ICR mouse assessed as survival at 450 mg/kg, ip measured on day 14; type: organism-based; settings: in vivo
Summary of the method: (§1)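 Male and female ICR mice (7 weeks), randomized, 10 per group, given one intraperitoneal dose at 200, 250, 300, 350, 400 or 450 mg/kg. Animals were watched for abnormal behaviour and deaths up to two weeks. Deaths were tallied at 1 h, 4 h, day 3 and days 4-14, with survival on day 14. LD50 was calculated with 95% confidence limits.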

[3] = Acute toxicity in ICR mouse assessed as survival at 200 mg/kg, ip measured on day 14; type: organism-based; settings: in vivo; summary of the method: as §1
A549 [4] = assay: Decrease in TrxR expression in human A549 cells at 2.1 to 4.2 uM after 24 hrs by Western blot method; type: functional, cell-based
Summary of the method: (§2)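 Cells were plated at 1 × 10^6/well overnight, then treated 24 h with vehicle DMSO (0.1%, v/v) or compound (A549, 2.1 or 4.2 µM; A549/DDP, 0.6 or 1.2 µM). Lysis was at 4 °C. Lysates were run on SDS-PAGE (7.5% gel, 20 µg/lane) and immunoblotted with ECL detection; phospho-Akt Ser473 and phospho-ERK Thr202/Tyr204 were probed. Bands were normalized to GAPDH (TrxR, Trx) or β-actin. Three independent experiments were run.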

A549/CDDP [5] = assay: Decrease in P-gp expression in human A549/CDDP cells at 0.6 to 1.2 uM after 24 hrs by Western blot method; type: functional, cell-based
Summary of the method: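 A549/DDP cells were treated for 24 h with vehicle DMSO (0.1%, v/v) or 0.6 or 1.2 µM compound. Lysates were run on SDS-PAGE (7.5% gel, 20 µg/lane), blotted to PVDF and probed with anti-P-gp, with detection by ECL. P-gp was normalized to β-actin. Three independent experiments were run.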

A549 [6] = assay: Effect on ERK expression in human A549 cells at 2.1 to 4.2 uM after 24 hrs by Western blot method; type: functional, cell-based; summary of the method: as §2
[7] = Antiproliferative activity against human SPC-A1 cells after 72 hrs by MTT assay; type: functional, cell-based; settings: SPCA1, 72 h
Summary of the method: (§3)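 Cells (A549, A549/DDP, SPC-A-1, LTEP-G-2, non-tumor bronchial epithelial HBE) were exposed in triplicate to vehicle or compound for 72 h. MTT (5 mg/mL in PBS) was then added for 4 h, formazan was dissolved in DMSO, and absorbance was read at 570 nm. IC50 values were derived from viability.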

A549/CDDP [8] = assay: Antiproliferative activity against human A549/CDDP cells after 72 hrs by MTT assay; type: functional, cell-based; summary of the method: as §3
[9] = Acute toxicity in ICR mouse assessed as survival at 250 mg/kg, ip measured on day 14; type: organism-based; settings: in vivo; summary of the method: as §1
A549 [10] = assay: Induction of apoptosis in human A549 cells assessed as decrease in Bcl2 expression at 2.1 to 4.2 uM after 24 hrs by Western blot method; type: functional, cell-based; summary of the method: as §2
A549/CDDP [11] = assay: Induction of ROS generation in human A549/CDDP cells 2.1 to 4.2 uM after 60 mins by DHE staining-based fluorescence assay; type: functional, cell-based
Summary of the method: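 A549 or A549/DDP cells were treated in triplicate for 60 min with vehicle DMSO (0.1%, v/v) or a range of compound concentrations. Cells were stained with dihydroethidium, and intracellular ROS fluorescence was read on a microplate reader at 300 and 610 nm. Three independent experiments were run.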

`COc1cc(/C=C/C(=O)/C=C/c2nc(C)c(C)nc2C)ccc1O` showed an Activity [1] of 18.6 g, a survival at 14 day [2] of 0% and a survival at 14 day [3] of 90%. For the same compound, the Activity (A549 [4]) was “Active”, the Activity (A549/CDDP [5]) was “Active” and the Activity (A549 [6]) was “inactive”. The IC50 [7] was 3120 nM, the IC50 (A549/CDDP [8]) was 600 nM and the survival at 14 day [9] was 60%. The Activity (A549 [10]) was “Active” and the Activity (A549/CDDP [11]) was “Active”.
